Published values gathered from unrelated publications.
Compare with care: the assays were run in different laboratories.
Cell line: A549
Read-out: cell growth or viability

`Fc1ccc(NC(=S)N/N=C/c2cccc3cc4ccccc4nc23)cc1` has an IC50 of over 50 µM (MTT; 48 h).
`O=C(Cn1cc(COc2ncnc3[nH]cnc23)nn1)NCc1ccc(Cl)cc1` gave an IC50 of 15.3 µM (MTT).
`CC(C)c1ccc(/C=C2\N=C(SCC(=O)O)N(c3ccccc3)C2=O)cc1` has an IC50 of 57.4 µg/mL (MTT).
`COc1cccc2c1C(=O)c1c(O)c3c(c(O)c1C2=O)C[C@@](O)(C(=O)CO)C[C@@H]3O[C@H]1C[C@H](N)[C@H](O)[C@H](C)O1` has an IC50 of 5.95 µM (MTT; 48 h).
`COc1cccc(CNc2ccc(C(=O)O)cc2)c1` gave an IC50 of over 100 µM (resazurin; 72 h).
For `NNc1nc2ccc(Br)cc2c(=O)n1-c1ccccc1`, the IC50 was 53.5 µM (MTT; 48 h).
`O=C(C=Cc1cccs1)c1ccc(OCCOc2ccc(C(=O)C=Cc3cccs3)cc2)cc1` has an IC50 of 42 µM (MTT; 48 h).
The IC50 of `CCC(=O)Nc1nc2cc(-c3ccc4ncn(Cc5ccccc5)c(=O)c4c3)ccc2s1` is reported as over 20 µM (MTT; 72 h).
The IC50 of `CC(=NNC(=O)c1cc(-c2ccccc2)n(-c2ccc(S(N)(=O)=O)cc2)n1)c1ccc(Br)cc1` is reported as 25.9 µM (fluorescence; 48 h).
`CCCn1cnc2ccc(-c3ccc(NC(=O)CC4CCC4)nc3)cc2c1=O` has an IC50 of over 10 µM (CCK-8; 72 h).
`COc1ccc(NC(=O)Nc2nc3cc(-c4ccc5ncn(CCN(C)C)c(=O)c5c4)ccc3s2)cc1` gave an IC50 of 5.46 µM (MTT; 72 h).
The IC50 of `CCCC(=O)Nc1ccc(-c2ccc3ncn(Cc4ccccc4)c(=O)c3c2)cn1` is reported as over 10 µM (CCK-8; 72 h).
`COc1cc([C@@H]2c3cc4c(cc3[C@@H](O[C@@H]3O[C@@H]5CO[C@@H](C)O[C@H]5[C@H](O)[C@H]3O)[C@H]3COC(=O)[C@H]23)OCO4)cc(OC)c1O` has an IC50 of 0.3 µM (SRB; 72 h).
`CCCCC(=O)Nc1ccc(-c2ccc3ncn(CCCC)c(=O)c3c2)cn1` gave an IC50 of 0.87 µM (CCK-8; 72 h).
`OC1CCN(c2ccc(/C=N/NC(=S)NC3CCCCC3)cc2)CC1` has an IC50 of 3.83 µM (MTT; 24 h).
For `CCCCNC(=O)Nc1ccc(-c2ccc3ncn(CCCC)c(=O)c3c2)cn1`, the IC50 was 1.39 µM (CCK-8; 72 h).
The IC50 of `CN(C)c1ccc(Nc2nc(-c3ccncc3)nc3c2CC(N)CC3)cc1` (centres unmarked) is reported as 17.1 µM (MTT).
`CCCCn1cnc2ccc(-c3ccc(NC(=O)Nc4ccc(C)cc4)nc3)cc2c1=O` has an IC50 of over 10 µM (CCK-8; 72 h).
For `COc1cccc(NC(=O)Nc2nc3cc(-c4ccc5ncn(CCN(C)C)c(=O)c5c4)ccc3s2)c1`, the IC50 was 0.91 µM (MTT; 72 h).
`O=C(Nc1ccc(-c2ccc3ncn(Cc4ccc5c(c4)OCO5)c(=O)c3c2)cn1)c1ccccc1` has an IC50 of over 10 µM (CCK-8; 72 h).
`CCNC(=O)Nc1nc2cc(-c3ccc4ncn(Cc5ccccc5)c(=O)c4c3)ccc2s1` gave an IC50 of 11 µM (MTT; 72 h).
For `CCCCCC(=O)Nc1ccc(-c2ccc3ncn(CCCC)c(=O)c3c2)cn1`, the IC50 was 1.34 µM (CCK-8; 72 h).
The IC50 of `CC(C)[C@@H]1NC(=O)[C@@H](CCCNC(=N)N)NC(=O)[C@H](C)NC(=O)[C@@H](CCCN)NC(=O)[C@H](Cc2ccccc2)NC(=O)[C@@H](Cc2ccccc2)NC1=O` is reported as over 100 µM (ATP luminescence; 72 h).
